# Data reported in ChEMBL document CHEMBL4354843, “Structure-Based Design of a Potent and Selective Covalent Inhibitor for SRC Kinase That Targets a P-Loop Cysteine” (J Med Chem, 2020).
# Tests used:
# [1] = molecular target: Serine/threonine-protein kinase pim-2 (Homo sapiens) (UniProt Q9P1W9); assay: Binding affinity to wild-type human partial length PIM2 (M1 to E291 residues) expressed in bacterial expression system assessed as residual binding level at 1 uM by Kinomescan method relative to control
# [2] = molecular target: Casein kinase I isoform delta (Homo sapiens) (UniProt P48730); assay: Binding affinity to wild-type human full length CSNK1D (M1 to K409 residues) expressed in bacterial expression system assessed as residual binding level at 1 uM by Kinomescan method relative to control
# Procedure, shortened: (§1)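 Active-site-directed KinomeScan competition binding panel covering 468 kinases, compound tested at 1 μM. Each readout is the kinase signal remaining with compound, expressed as a percentage of the DMSO control. […]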
# [3] = system: Receptor-type tyrosine-protein kinase FLT3 (Homo sapiens), P36888 [UNDEFINED MUTATION]; assay: Binding affinity to human partial length FLT3 ITD/D835V double mutant expressed in bacterial expression system assessed as residual binding level at 1 uM by Kinomescan method relative to control
# Procedure, shortened: (§2)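 KinomeScan active site-directed competition binding panel (468 kinases), compound tested at 1 μM. Result expressed as remaining kinase signal versus DMSO control (percent of control).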
# [4] = system: Receptor-type tyrosine-protein kinase FLT3 (Homo sapiens), P36888 [K663Q]; assay: Binding affinity to human partial length FLT3 K663Q mutant (V592 to Y969 residues) expressed in bacterial expression system assessed as residual binding level at 1 uM by Kinomescan method relative to control; procedure, shortened: as §2
# [5] = molecular target: Serine/threonine-protein kinase PknB (Mycobacterium tuberculosis) (UniProt P9WI81); assay: Binding affinity to wild-type Mycobacterium tuberculosis partial length PKNB (M1 to G279 residues) expressed in mammalian expression system assessed as residual binding level at 1 uM by Kinomescan method relative to control; procedure, shortened: as §1
# Chain of Serine/threonine-protein kinase PknB (Mycobacterium tuberculosis) (P9WI81 whole entry, the tested form may be a part): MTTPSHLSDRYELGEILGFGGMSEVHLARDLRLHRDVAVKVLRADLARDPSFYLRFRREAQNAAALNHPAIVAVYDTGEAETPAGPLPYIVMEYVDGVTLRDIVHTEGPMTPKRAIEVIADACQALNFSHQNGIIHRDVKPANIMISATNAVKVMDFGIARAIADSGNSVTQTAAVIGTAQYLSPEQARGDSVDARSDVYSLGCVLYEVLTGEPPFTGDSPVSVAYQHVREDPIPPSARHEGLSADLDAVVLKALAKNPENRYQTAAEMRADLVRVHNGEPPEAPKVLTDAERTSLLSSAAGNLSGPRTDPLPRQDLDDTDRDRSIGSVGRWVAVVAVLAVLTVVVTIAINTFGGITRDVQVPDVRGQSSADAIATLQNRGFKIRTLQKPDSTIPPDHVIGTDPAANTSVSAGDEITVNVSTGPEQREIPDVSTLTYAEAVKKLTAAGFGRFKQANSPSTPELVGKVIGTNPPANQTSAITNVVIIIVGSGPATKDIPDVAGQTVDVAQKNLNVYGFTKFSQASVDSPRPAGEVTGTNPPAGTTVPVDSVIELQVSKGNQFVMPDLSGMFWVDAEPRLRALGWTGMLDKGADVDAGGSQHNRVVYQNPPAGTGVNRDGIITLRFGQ
# [6] = molecular target: Protein kinase C delta type (Homo sapiens) (UniProt Q05655); assay: Binding affinity to wild-type human partial length PRKCD (Q328 to D676 residues) expressed in bacterial expression system assessed as residual binding level at 1 uM by Kinomescan method relative to control
# Chain of Protein kinase C delta type (Homo sapiens) (Q05655 whole entry, looked up, the tested form may be a part): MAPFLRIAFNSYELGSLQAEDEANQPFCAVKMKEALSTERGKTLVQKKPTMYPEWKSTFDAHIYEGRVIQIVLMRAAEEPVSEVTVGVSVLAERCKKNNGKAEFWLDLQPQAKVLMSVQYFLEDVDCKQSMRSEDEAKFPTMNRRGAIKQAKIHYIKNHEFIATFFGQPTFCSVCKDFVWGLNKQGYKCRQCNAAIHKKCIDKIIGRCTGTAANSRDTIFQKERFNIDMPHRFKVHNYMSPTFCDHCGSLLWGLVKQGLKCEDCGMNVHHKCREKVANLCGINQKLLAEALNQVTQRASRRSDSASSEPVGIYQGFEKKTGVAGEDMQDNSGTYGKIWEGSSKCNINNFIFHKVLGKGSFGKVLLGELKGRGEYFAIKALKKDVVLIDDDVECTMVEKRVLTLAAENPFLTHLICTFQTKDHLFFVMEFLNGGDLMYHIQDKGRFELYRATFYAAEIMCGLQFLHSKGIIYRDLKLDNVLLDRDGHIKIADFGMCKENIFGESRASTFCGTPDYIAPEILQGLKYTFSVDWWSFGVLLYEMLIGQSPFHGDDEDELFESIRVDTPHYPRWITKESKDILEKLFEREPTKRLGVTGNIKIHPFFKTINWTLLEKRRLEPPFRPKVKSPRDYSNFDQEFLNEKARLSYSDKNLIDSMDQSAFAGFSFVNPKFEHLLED
# [7] = molecular target: Cyclin-dependent kinase-like 5 (Homo sapiens) (UniProt O76039); assay: Binding affinity to wild-type human partial length CDKL5 (M1 to S337 residues) expressed in mammalian expression system assessed as residual binding level at 1 uM by Kinomescan method relative to control
# Chain of Cyclin-dependent kinase-like 5 (Homo sapiens) (O76039 whole entry, the tested form may be a part): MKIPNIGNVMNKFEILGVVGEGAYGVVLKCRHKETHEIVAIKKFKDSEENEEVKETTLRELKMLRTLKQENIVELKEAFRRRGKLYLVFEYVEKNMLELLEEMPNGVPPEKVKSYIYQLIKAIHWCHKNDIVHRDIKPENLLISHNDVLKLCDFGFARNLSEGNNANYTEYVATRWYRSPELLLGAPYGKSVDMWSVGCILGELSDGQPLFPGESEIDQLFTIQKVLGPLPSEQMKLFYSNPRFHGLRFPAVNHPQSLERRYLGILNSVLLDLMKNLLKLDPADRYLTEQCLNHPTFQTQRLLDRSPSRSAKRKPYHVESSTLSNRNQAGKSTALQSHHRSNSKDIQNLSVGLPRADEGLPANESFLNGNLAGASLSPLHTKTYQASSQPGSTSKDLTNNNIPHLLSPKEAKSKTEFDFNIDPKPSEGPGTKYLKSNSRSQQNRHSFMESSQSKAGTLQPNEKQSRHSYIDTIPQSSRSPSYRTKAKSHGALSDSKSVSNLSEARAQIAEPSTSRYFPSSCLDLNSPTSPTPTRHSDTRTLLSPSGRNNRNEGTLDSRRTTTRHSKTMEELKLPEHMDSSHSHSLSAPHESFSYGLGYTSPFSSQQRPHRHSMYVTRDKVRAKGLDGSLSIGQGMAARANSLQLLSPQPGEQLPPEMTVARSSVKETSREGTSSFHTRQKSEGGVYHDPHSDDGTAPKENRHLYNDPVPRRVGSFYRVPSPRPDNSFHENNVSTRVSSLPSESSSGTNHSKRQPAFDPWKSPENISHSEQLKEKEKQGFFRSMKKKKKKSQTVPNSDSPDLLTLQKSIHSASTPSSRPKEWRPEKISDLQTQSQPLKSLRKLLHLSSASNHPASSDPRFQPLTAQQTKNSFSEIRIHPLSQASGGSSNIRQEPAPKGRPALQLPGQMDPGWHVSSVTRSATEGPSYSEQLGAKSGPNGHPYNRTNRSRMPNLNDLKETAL
# [8] = molecular target: Megakaryocyte-associated tyrosine-protein kinase (Homo sapiens) (UniProt P42679); assay: Binding affinity to wild-type human full length CTK (M43 to P508 residues) expressed in mammalian expression system assessed as residual binding level at 1 uM by Kinomescan method relative to control; procedure, shortened: as §1
# Chain of Megakaryocyte-associated tyrosine-protein kinase (Homo sapiens) (P42679 whole entry, the tested form may be a part): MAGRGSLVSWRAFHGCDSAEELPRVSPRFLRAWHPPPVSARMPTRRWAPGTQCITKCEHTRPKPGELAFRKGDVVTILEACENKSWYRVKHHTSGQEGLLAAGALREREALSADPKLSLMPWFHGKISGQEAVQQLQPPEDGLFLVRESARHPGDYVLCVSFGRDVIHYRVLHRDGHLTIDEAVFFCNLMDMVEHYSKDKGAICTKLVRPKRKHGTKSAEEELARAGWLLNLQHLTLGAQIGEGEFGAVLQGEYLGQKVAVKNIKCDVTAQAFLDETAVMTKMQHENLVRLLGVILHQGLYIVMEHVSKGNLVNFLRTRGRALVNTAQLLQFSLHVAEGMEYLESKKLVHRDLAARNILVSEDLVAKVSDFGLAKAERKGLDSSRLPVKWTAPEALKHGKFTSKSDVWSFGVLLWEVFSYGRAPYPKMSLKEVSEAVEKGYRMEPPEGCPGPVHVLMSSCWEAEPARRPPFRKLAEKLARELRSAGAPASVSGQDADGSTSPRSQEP
# [9] = molecular target: Ephrin type-B receptor 6 (Homo sapiens) (UniProt O15197); assay: Binding affinity to wild-type human partial length EPHB6 (Q634 to P948 residues) expressed in mammalian expression system assessed as residual binding level at 1 uM by Kinomescan method relative to control
# Procedure, shortened: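 Active-site-directed competition binding panel of 468 kinases (KinomeScan), compound at 1 μM. The read-out is kinase remaining bound, given as a percentage of the DMSO control. […]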
# [10] = molecular target: cAMP-dependent protein kinase catalytic subunit beta (Homo sapiens) (UniProt P22694); assay: Binding affinity to wild-type human full length PKAC-beta (M1 to F351 residues) expressed in bacterial expression system assessed as residual binding level at 1 uM by Kinomescan method relative to control
# Procedure, shortened: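 Active-site-directed competition binding panel (KinomeScan) covering 468 kinases. Test agent was screened at 1 μM. The read-out is the remaining kinase signal expressed relative to a DMSO control. Scores above 35%, taken as weak binding, were not reported.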
# [11] = molecular target: cGMP-dependent protein kinase 2 (Homo sapiens) (UniProt Q13237); assay: Binding affinity to wild-type human partial length PRKG2 (S422 to F762 residues) expressed in mammalian expression system assessed as residual binding level at 1 uM by Kinomescan method relative to control
# [12] = molecular target: Calcium/calmodulin-dependent protein kinase type II subunit delta (Homo sapiens) (UniProt Q13557); assay: Binding affinity to wild-type human partial length CAMK2D (M1 to E329 residues) expressed in bacterial expression system assessed as residual binding level at 1 uM by Kinomescan method relative to control
# [13] = system: Epidermal growth factor receptor (Homo sapiens), P00533 [G719C]; assay: Binding affinity to human partial length EGFR G719C mutant (R669 to V1011 residues) expressed in bacterial expression system assessed as residual binding level at 1 uM by Kinomescan method relative to control; procedure, shortened: as §2
# [14] = system: Tyrosine-protein kinase ABL1 (Homo sapiens), P00519 [T315I]; assay: Binding affinity to human non-phosphorylated ABL1 T315I mutant (S229 to K512 residues) expressed in mammalian expression system assessed as residual binding level at 1 uM by Kinomescan method relative to control; procedure, shortened: as §2
# [15] = AUC in B6 mouse at 5 mg/kg, ip; assay type: ADME, organism-based; settings: in vivo
# [16] = molecular target: Mitogen-activated protein kinase kinase kinase kinase 4 (Homo sapiens) (UniProt O95819); assay: Binding affinity to wild-type human partial length MAP4K4 (M1 to R310 residues) expressed in bacterial expression system assessed as residual binding level at 1 uM by Kinomescan method relative to control
# [17] = molecular target: Vascular endothelial growth factor receptor 1 (Homo sapiens) (UniProt P17948); assay: Binding affinity to wild-type human partial length FLT1 (R781 to F1239 residues) expressed in bacterial expression system assessed as residual binding level at 1 uM by Kinomescan method relative to control
# [18] = molecular target: Serine/threonine-protein kinase PAK 3 (Homo sapiens) (UniProt O75914); assay: Binding affinity to wild-type human full length PAK3 (M1 to R544 residues) expressed in bacterial expression system assessed as residual binding level at 1 uM by Kinomescan method relative to control
# Chain of Serine/threonine-protein kinase PAK 3 (Homo sapiens) (O75914 whole entry, looked up, the tested form may be a part): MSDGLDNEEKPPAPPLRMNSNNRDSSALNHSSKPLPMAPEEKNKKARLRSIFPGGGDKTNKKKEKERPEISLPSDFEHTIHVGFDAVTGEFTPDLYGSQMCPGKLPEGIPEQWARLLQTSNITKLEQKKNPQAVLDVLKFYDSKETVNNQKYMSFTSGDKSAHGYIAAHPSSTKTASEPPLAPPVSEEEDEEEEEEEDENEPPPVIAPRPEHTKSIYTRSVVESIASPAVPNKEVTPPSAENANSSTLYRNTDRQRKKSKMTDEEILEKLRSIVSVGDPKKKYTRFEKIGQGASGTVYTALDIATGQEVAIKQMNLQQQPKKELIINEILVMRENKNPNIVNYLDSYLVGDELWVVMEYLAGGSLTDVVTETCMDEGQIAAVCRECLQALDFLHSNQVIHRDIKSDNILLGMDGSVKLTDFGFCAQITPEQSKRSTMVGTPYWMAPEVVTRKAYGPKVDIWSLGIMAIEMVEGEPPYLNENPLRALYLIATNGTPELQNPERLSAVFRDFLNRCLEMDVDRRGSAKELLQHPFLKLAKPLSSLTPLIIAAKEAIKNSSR
# Procedure, shortened: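 KinomeScan, an active site-directed competition binding panel of 468 kinases. The test compound was at 1 μM. The readout is remaining kinase binding as a percentage of the DMSO control. Scores above 35% were treated as weak binding and not listed.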
# [19] = system: eIF-2-alpha kinase GCN2 (Homo sapiens), Q9P2K8 [S808G]; assay: Binding affinity to wild-type human partial length GCN2 kinase domain 2 (R585 to T1018 residues) S808G mutant expressed in bacterial expression system assessed as residual binding level at 1 uM by Kinomescan method relative to control
# Chain of eIF-2-alpha kinase GCN2 (Homo sapiens), Q9P2K8 [S808G] (Q9P2K8 whole entry S808G, the tested form may be a part): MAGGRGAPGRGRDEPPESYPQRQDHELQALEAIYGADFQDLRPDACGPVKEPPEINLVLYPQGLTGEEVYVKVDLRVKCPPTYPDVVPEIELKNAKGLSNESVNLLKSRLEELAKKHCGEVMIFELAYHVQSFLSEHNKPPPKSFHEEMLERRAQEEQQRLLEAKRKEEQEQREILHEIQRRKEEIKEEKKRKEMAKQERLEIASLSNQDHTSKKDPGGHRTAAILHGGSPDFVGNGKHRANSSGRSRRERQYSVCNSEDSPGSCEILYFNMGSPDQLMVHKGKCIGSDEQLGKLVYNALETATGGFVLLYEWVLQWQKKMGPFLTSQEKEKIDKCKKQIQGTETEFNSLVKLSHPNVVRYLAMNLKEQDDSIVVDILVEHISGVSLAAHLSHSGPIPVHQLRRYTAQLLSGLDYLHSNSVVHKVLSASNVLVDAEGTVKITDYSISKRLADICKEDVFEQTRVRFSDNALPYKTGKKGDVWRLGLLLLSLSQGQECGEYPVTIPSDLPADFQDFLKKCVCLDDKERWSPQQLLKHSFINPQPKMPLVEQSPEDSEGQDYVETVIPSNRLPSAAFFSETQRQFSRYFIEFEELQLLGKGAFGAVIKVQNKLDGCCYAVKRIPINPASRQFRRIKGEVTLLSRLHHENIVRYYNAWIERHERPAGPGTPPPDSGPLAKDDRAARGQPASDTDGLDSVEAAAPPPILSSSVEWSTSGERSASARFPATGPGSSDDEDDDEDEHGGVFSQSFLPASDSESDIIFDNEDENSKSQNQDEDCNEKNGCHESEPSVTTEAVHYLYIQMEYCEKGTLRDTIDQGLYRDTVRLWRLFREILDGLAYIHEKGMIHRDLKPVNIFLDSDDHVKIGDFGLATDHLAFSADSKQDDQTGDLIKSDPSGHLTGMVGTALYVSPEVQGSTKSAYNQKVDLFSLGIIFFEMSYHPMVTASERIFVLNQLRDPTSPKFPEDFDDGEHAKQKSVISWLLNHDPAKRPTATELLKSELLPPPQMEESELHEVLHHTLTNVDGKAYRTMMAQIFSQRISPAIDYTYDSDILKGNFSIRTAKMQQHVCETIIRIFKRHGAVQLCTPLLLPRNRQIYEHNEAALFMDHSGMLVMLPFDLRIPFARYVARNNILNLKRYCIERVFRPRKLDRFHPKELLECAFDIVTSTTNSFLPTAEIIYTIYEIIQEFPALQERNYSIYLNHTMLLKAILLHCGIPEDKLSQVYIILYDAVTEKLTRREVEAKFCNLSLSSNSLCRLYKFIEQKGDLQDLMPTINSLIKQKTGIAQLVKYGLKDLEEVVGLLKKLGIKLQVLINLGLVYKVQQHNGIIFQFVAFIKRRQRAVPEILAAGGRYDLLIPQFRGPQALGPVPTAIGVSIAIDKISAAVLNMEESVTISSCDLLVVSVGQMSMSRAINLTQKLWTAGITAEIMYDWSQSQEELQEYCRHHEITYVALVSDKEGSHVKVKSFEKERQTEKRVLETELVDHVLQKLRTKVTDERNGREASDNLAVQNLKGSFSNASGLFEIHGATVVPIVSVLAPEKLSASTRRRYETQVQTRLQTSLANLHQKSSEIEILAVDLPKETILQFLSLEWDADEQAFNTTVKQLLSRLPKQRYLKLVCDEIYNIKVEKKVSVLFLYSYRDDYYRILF
# [20] = molecular target: Dual specificity protein kinase TTK (Homo sapiens) (UniProt P33981); assay: Binding affinity to wild-type human partial length TTK (N505 to V798 residues) expressed in bacterial expression system assessed as residual binding level at 1 uM by Kinomescan method relative to control
# Procedure, shortened: (§3)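 Active site-directed competition binding panel (KinomeScan, 468 kinases). Test compound at 1 μM. Read-out is kinase binding remaining versus DMSO control, expressed as percent of control. Scores above 35% are treated as weak binding.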
# [21] = molecular target: Activated CDC42 kinase 1 (Homo sapiens) (UniProt Q07912); assay: Binding affinity to wild-type human partial length TNK2 (S159 to D474 residues) expressed in bacterial expression system assessed as residual binding level at 1 uM by Kinomescan method relative to control; procedure, shortened: as §3
structure (smiles),measurement,setting,value
C=CC(=O)Nc1ccccc1Nc1nc(Nc2ccc(N3CCN(C)CC3)cc2)ncc1C(=O)Nc1c(C)cccc1Cl,Activity,[1],95%
same,Activity,[2],100%
same,Activity,[3],89%
same,Activity,[4],100%
same,Activity,[5],100%
same,Activity,[6],100%
same,Activity,[7],100%
same,Activity,[8],100%
same,Activity,[9],6%
same,Activity,[10],100%
same,Activity,[11],100%
same,Activity,[12],100%
same,Activity,[13],100%
same,Activity,[14],100%
same,AUC,[15],212 ng·h/mL
same,Activity,[16],100%
same,Activity,[17],100%
same,Activity,[18],76%
same,Activity,[19],87%
same,Activity,[20],94%
same,Activity,[21],81%
